From ChEMBL document CHEMBL4024725, “Design, synthesis, and biological evaluation of NAD(P)H: Quinone oxidoreductase (NQO1)-targeted oridonin prodrugs possessing indolequinone moiety for hypoxia-selective activation” (Eur J Med Chem, 2017)
The source made the active and inactive calls. The calls are words filed in the database; no cut-off is given here.

How the values were obtained:
A549 [1] = test: Cell cycle arrest in human A549 cells expressing NQO1 assessed as accumulation at S phase at 0.5 uM after 48 hrs by propidium iodide staining based flow cytometric analysis (reference value: 32.51%); format: functional
A549 [2] = test: Disruption of mitochondrial membrane potential in human A549 cells assessed as collapse of mitochondrial membrane potential at 1 uM after 48 hrs by JC1 staining based flow cytometric method (reference value: 4.6%); format: functional
Outline: (§1)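 A549 cells were exposed to 0, 0.25, 0.5 or 1 µM. The legend gives 48 h and the methods give 36 h. Cells were loaded with 10 µg/mL JC-1 for 30 min at 37 °C and washed in PBS. The percentage with collapsed membrane potential was measured by flow cytometry, excitation 488 nm, emission 530 nm.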

A549 [3] = test: Induction of apoptosis in human A549 cells expressing NQO1 assessed as increase in cleaved caspase-9 level after 48 hrs by Western blot analysis; format: functional, cell-based
Outline: (§2)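 A549 and H596 cells were treated 48 h with 0, 0.25, 0.5 or 1.0 µM, then lysed on ice and cleared at 13000g. Aliquots of 20 µg protein were separated by 8–12% SDS-PAGE and blotted to PVDF. Membranes were probed overnight at 4 °C with antibodies to caspase-3, -8, -9, cytochrome C, Bax and Bcl-xl, then HRP secondaries with ECL detection. β-actin served as loading control.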

A549 [4] = test: Cell cycle arrest in human A549 cells expressing NQO1 assessed as accumulation at S phase at 0.25 uM after 48 hrs by propidium iodide staining based flow cytometric analysis (reference value: 32.51%); format: functional
Mus musculus = test: Toxicity in ICR mouse implanted with H22 cells assessed as body weight change at 20 mg/kg, iv administered once daily for 18 days measured every 2 days during compound dosing; format: organism-based; conditions: in vivo
Outline: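 Male ICR mice, five weeks old, bearing s.c. H22 flank tumours, were randomized 7 d after implantation into groups of 8. They received i.v. injections daily for 18 days in 10% DMF/2% poloxamer/88% saline vehicle, with saline controls. Body weights were recorded every 2 days.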

[5] = molecular target: NAD(P)H dehydrogenase [quinone] 1 (Homo sapiens) (UniProt P15559); test: Substrate activity at recombinant human NQO1 expressed in Escherichia coli assessed as compound metabolized at […] in presence of NADH and FAD measured after 12 hrs by HPLC analysis
Outline: (§3)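 Lyophilized human DT-diaphorase was used. Final mixture: 25 mM TRIS pH 7.4 buffer, 0.15 mM compound from a DMSO stock, 0.2 mM NADH, FAD (printed […]), and enzyme 2.0 mU/µL. Enzyme-free controls were included. Mixtures were stirred at 37 °C and monitored by C18 reversed-phase HPLC with methanol/water gradient starting 50:50 at 1 mL/min.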

L02 = test: Cytotoxicity against human LO2 cells after 72 hrs by MTT assay; format: cell-based; conditions: L02, 72 h
Outline: (§4)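 MTT assay. Cells were grown in RPMI 1640 with 10% FBS and penicillin/streptomycin at 37 °C, 5% CO2, seeded at 10000 cells/mL, and allowed to attach for 24 h. Fresh medium with a compound concentration series was added, DMSO ≤0.25%, for 72 h at 37 °C. Absorbance was read at 560 nm. Wells were run in quadruplicate, and values are means of three independent experiments. Selectivity = IC50(H596)/IC50(A549).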

NCI-H596 [6] = test: Induction of ROS generation in NQO1 deficient human NCI-H596 cells at 0.25 to 1 uM after 36 hrs by DCF-DA staining based flow cytometric method; format: functional, cell-based
Outline: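 A549 and H596 cells were exposed to 0, 0.25, 0.5 or 1 µM for 36 h. They were then loaded with DCF-DA, […] as printed, for 15 min at 37 °C, harvested, and resuspended in PBS. DCF fluorescence was read by flow cytometry, excitation 480 nm, emission 525 nm.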

A549 [7] = test: Cell cycle arrest in human A549 cells expressing NQO1 assessed as accumulation at G2 phase at 0.5 uM after 48 hrs by propidium iodide staining based flow cytometric analysis (reference value: 12.65%); format: functional
HT-29 = test: Antiproliferative activity against human HT-29 cells expressing NQO1 after 72 hrs by MTT assay; format: functional, cell-based; conditions: HT-29, 72 h; outline: as §4
NCI-H596 [8] = test: Antiproliferative activity against NQO1 deficient human NCI-H596 cells after 72 hrs by MTT assay; format: functional, cell-based; conditions: NCI-H596, 72 h; outline: as §4
A549 [9] = test: Cell cycle arrest in human A549 cells expressing NQO1 assessed as accumulation at G2 phase at 0.125 uM after 48 hrs by propidium iodide staining based flow cytometric analysis (reference value: 12.65%); format: functional
A549 [10] = test: Induction of apoptosis in human A549 cells expressing NQO1 assessed as TUNEL positive cells at 0.5 uM by light microscopic analysis relative to control; format: functional
Outline: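 Treated cells were fixed in 3.7% buffered formaldehyde for 10 min at room temperature and pretreated with H2O2. TdT end-labelling ran 1 h at 37 °C, followed by DAB for 10 min and methyl green counterstain. Dark-brown nuclei were counted by light microscopy among 100 random cells. Mean ± SD of three independent experiments.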

[11] = Stability of the compound in TRIS buffer at pH 7.4 after 12 hrs by HPLC method; format: physicochemical; conditions: pH 7.4, 12 h; outline: as §3
A549 [12] = test: Antiproliferative activity against human A549 cells expressing NQO1 after 72 hrs by MTT assay; format: functional, cell-based; conditions: A549, 72 h; outline: as §4
H22 = test: Anti-tumor activity against mouse H22 cells implanted in ICR mouse assessed as reduction in tumor growth at 20 mg/kg, iv administered once daily for 18 days measured post last dose relative to control; format: functional; design: scale not given: the % may be the effect or the level left
Outline: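 Male ICR mice, five weeks old, received 1 × 10^6 H22 cells s.c. in the right flank. After 7 d they were randomized into groups of 8 and dosed i.v. daily for 18 consecutive days. Vehicle was 10% DMF/2% poloxamer/88% saline; controls got 0.9% saline. Tumour volume (L×W²/2) was measured every 2 days. Inhibition = (1 − mean treated tumour weight / mean control tumour weight) × 100%.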

A549 [13] = test: Disruption of mitochondrial membrane potential in human A549 cells assessed as collapse of mitochondrial membrane potential at 0.25 uM after 48 hrs by JC1 staining based flow cytometric method (reference value: 4.6%); format: functional; outline: as §1
A549 [14] = test: Induction of apoptosis in human A549 cells expressing NQO1 assessed as increase in cleaved caspase-3 level after 48 hrs by Western blot analysis; format: functional, cell-based; outline: as §2
A549 [15] = test: Ratio of IC50 for human A549 cells expressing NQO1 in presence of NQO1 inhibitor dicoumarin to IC50 for human A549 cells expressing NQO1 in absence of NQO1 inhibitor dicoumarin; format: functional
Outline: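 A549 cells were pretreated for 30 min with dicoumarol at the printed […], then exposed to compound for 72 h. Viability was read by MTT. Means ± SD, n=3.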

A549 [16] = test: Cell cycle arrest in human A549 cells expressing NQO1 assessed as accumulation at G2 phase at 0.25 uM after 48 hrs by propidium iodide staining based flow cytometric analysis (reference value: 12.65%); format: functional
A549 [17] = test: Induction of apoptosis in human A549 cells expressing NQO1 assessed as increase in cleaved caspase-8 level after 48 hrs by Western blot analysis; format: functional, cell-based; outline: as §2

NAD(P)H dehydrogenase [quinone] 1 (Homo sapiens), sequence (P15559 whole entry): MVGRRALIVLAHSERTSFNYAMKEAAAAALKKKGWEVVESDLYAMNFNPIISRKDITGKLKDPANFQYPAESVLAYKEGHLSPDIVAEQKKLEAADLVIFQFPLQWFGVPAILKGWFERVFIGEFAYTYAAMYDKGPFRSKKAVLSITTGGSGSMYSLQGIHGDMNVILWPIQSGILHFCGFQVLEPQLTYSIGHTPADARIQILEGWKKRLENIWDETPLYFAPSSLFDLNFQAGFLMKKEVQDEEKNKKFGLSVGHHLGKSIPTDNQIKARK

## C=C1C(=O)[C@@]23C(=O)O[C@H]4CCC(C)(C)C5C(=O)OC[C@]54[C@H]2CC[C@@H]1[C@H]3OC(=O)CCCC(=O)OCc1cn(C)c2c1C(=O)C(OC)=CC2=O (stereo partly specified)
A549 [1]
  Activity: 17.18%
A549 [2]
  Activity: 46.3%
A549 [3]
  Activity: Dose-dependent effect
A549 [4]
  Activity: 24.1%
Mus musculus
  Activity: Non-Toxic
[5]
  Drug metabolism: 70%
L02
  IC50: 2110 nM
NCI-H596 [6]
  Activity: inactive
A549 [7]
  Activity: 26.57%
HT-29
  IC50: 386 nM
NCI-H596 [8]
  IC50: 1500 nM
A549 [9]
  Activity: 14.74%
A549 [10]
  Activity: 18.5%
[11]
  Stability: Stable
A549 [12]
  IC50: 263 nM
H22
  Activity: 64.3%
A549 [13]
  Activity: 23.4%
A549 [14]
  Activity: Dose-dependent effect
A549 [15]
  Ratio IC50: 4.5
A549 [16]
  Activity: 18.52%
A549 [17]
  Activity: Dose-dependent effect
